As usually defined, the inhibition in vivo is the percentage by which the read-out fell short of the control.

The results in this text go back to ChEMBL document CHEMBL1781989, “Novel β-carboline-tripeptide conjugates attenuate mesenteric ischemia/reperfusion injury in the rat” (2011).

For assay [1], the system named is Mus musculus. Put plainly: Analgesic activity in ICR mouse assessed as increase in pain threshold at 0.15 mmol/kg, po after 180 mins by tail flick method (reference value: 8.75 +/- 9.73 %). Type of assay: functional. In general terms: Hot-plate and tail-flick tests time the reaction to a heat stimulus.
The subject of assay [2] is Mus musculus. Put plainly: Analgesic activity in ICR mouse assessed as increase in pain threshold at 0.15 mmol/kg, po after 150 mins by tail flick method (reference value: 9.02 +/- 12.19 %). Type of assay: functional.
For assay [3], the system named is Mus musculus. Put plainly: Analgesic activity in ICR mouse assessed as increase in pain threshold at 0.15 mmol/kg, po after 60 mins by tail flick method (reference value: 7.45 +/- 8.03 %). Type of assay: functional.
The test system of assay [4] is Mus musculus. The experiment in a line: Analgesic activity in ICR mouse assessed as increase in pain threshold at 0.15 mmol/kg, po after 30 mins by tail flick method (reference value: 5.03 +/- 10.26 %). Type of assay: functional.
For assay [5], the system named is Mus musculus. The experiment in a line: Analgesic activity in ICR mouse assessed as increase in pain threshold at 0.15 mmol/kg, po after 90 mins by tail flick method (reference value: 7.53 +/- 11.54 %). Type of assay: functional.
Assay [6] concerns Mus musculus. The experiment in a line: Analgesic activity in ICR mouse assessed as increase in pain threshold at 0.15 mmol/kg, po after 120 mins by tail flick method (reference value: 8.09 +/- 13.28 %). The class given is functional.
Assay [7] relates to Mus musculus. The experiment in a line: Antiinflammatory activity in ICR mouse assessed as inhibition of xylene-induced ear edema at 0.05 mmol/kg, po administered 30 mins before xylene challenge measured after 2 hrs relative to control. The class given is functional. A digest of the protocol:
(§1)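 Male ICR mice (20 ± 2 g), randomised to test, vehicle (CMC) and aspirin (10 mg/kg oral) groups. Test agents given orally as CMC suspension. After 30 min, 0.03 mL xylene applied to both faces of the right ear, left ear as control. At 2 h mice were killed and 7 mm ear punches weighed. Edema is the right-minus-left weight, and inhibition is taken against vehicle.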

Assay [8] concerns Mus musculus. The experiment in a line: Antiinflammatory activity in ICR mouse assessed as inhibition of xylene-induced ear edema at 0.15 mmol/kg, po administered 30 mins before xylene challenge measured after 2 hrs relative to control. Type of assay: functional. In outline: as §1
Assay [9] has as its system Mus musculus. Put plainly: Antiinflammatory activity in po dosed ICR mouse assessed as inhibition of xylene-induced ear edema administered 30 mins before xylene challenge measured after 2 hrs. The class given is functional, organism-based. A digest of the protocol:
as §1

Assay [10] deals with Mus musculus. The experiment in a line: Antiinflammatory activity in ICR mouse assessed as inhibition of xylene-induced ear edema at 0.10 mmol/kg, po administered 30 mins before xylene challenge measured after 2 hrs relative to control. The class given is functional. A digest of the protocol: as §1

Structures are written as SMILES. Non-standard residues stand in square brackets, D forms with d. Residues, ends and D or L forms follow the SMILES beside them. Tpi = O=C(O)[C@@H]1Cc2c([nH]c3ccccc23)CN1

Turning to `CC(C)C[C@H](N)C(=O)N[C@@H](Cc1ccccc1)C(=O)N[C@@H](Cc1c[nH]c2ccccc12)C(=O)O` (H-Leu-Phe-Trp-OH), the Activity was determined as 7.98% in assay [1]; 9.77% in [2]; 28.79% in [3]; 25.38% in assay [4]; 20.13% in assay [5]; 18.92% in [6].

As to `NCCCC[C@H](N)C(=O)N[C@@H](Cc1ccccc1)C(=O)N[C@@H](Cc1c[nH]c2ccccc12)C(=O)O` (H-Lys-Phe-Trp-OH), the Activity in [1] is 8.41%; in assay [2], 11.23%; in [3] it was 25.43%; in assay [4], 20.16%; in [5] it was 23.47%; in assay [6] it was 20.14%.

Consider `C[C@H](NC(=O)[C@@H]1Cc2c([nH]c3ccccc23)CN1)C(=O)N[C@@H](Cc1ccccc1)C(=O)N[C@@H](Cc1c[nH]c2ccccc12)C(=O)O` (H-[Tpi]AFW-OH), for which the Activity in [1] is 19.22%; in [2], 28.79%; in [3], 48.23%; in [4] it was 37.58%; in assay [5] it was 46.48%; in assay [6], 42.03%. Further, the inhibition in vivo at 50 µmol/kg in [7] is 32.6%. In addition, in assay [8], the inhibition in vivo at 150 µmol/kg came to 52.7%. Besides, in assay [9], the inhibition result is “Dose-dependent effect”. The inhibition in vivo at 100 µmol/kg in [10] is 44.8%.

On to `O=C(O)C[C@H](NC(=O)[C@@H]1Cc2c([nH]c3ccccc23)CN1)C(=O)N[C@@H](Cc1ccccc1)C(=O)N[C@@H](Cc1c[nH]c2ccccc12)C(=O)O` (H-[Tpi]DFW-OH), for which the Activity in assay [1] is 18.77%; in [2], 13.54%; in [3], 28.12%; in assay [4] it was 22.17%; in [5], 34.55%; in assay [6], 40.67%. The inhibition in vivo at 150 µmol/kg in assay [8] came out at 40%.

Regarding `O=C(O)CC[C@H](NC(=O)[C@@H]1Cc2c([nH]c3ccccc23)CN1)C(=O)N[C@@H](Cc1ccccc1)C(=O)N[C@@H](Cc1c[nH]c2ccccc12)C(=O)O` (H-[Tpi]EFW-OH), the Activity in assay [1] was determined as 12.32%; in [2], 12.25%; in assay [3], 17.23%; in assay [4] it was 18.24%; in assay [5], 29.25%; in assay [6], 39.23%. Besides, the inhibition in vivo at 150 µmol/kg in assay [8] worked out at 28.4%.

Regarding `O=C(O)[C@H](Cc1c[nH]c2ccccc12)NC(=O)[C@H](Cc1ccccc1)NC(=O)[C@H](Cc1ccccc1)NC(=O)[C@@H]1Cc2c([nH]c3ccccc23)CN1` (H-[Tpi]FFW-OH), the Activity in assay [1] is given as 15.32%; in [2], 21.12%; in assay [3], 37.2%; in assay [4] it was 31.34%; in assay [5], 40.56%; in assay [6], 45.46%. Moreover, the inhibition in vivo at 150 µmol/kg in assay [8] is 48.2%.

Turning to `O=C(CNC(=O)[C@@H]1Cc2c([nH]c3ccccc23)CN1)N[C@@H](Cc1ccccc1)C(=O)N[C@@H](Cc1c[nH]c2ccccc12)C(=O)O` (H-[Tpi]GFW-OH), the Activity in assay [1] is reported as 14.36%; in [2], 22.37%; in assay [3] it was 40.78%; in assay [4], 10.36%; in [5] it was 46.45%; in [6], 49.09%. In assay [8], the inhibition in vivo at 150 µmol/kg came out at 37.5%.

Consider `O=C(O)[C@H](Cc1c[nH]c2ccccc12)NC(=O)[C@H](Cc1ccccc1)NC(=O)[C@H](Cc1cnc[nH]1)NC(=O)[C@@H]1Cc2c([nH]c3ccccc23)CN1` (H-[Tpi]HFW-OH), for which the Activity was 13.29% in assay [1]; 24.33% in assay [2]; 32.19% in [3]; 37.25% in [4]; 22.23% in assay [5]; 39.38% in assay [6]. In addition, the inhibition in vivo at 150 µmol/kg in assay [8] turned out to be 57.6%.

Regarding `CC[C@H](C)[C@H](NC(=O)[C@@H]1Cc2c([nH]c3ccccc23)CN1)C(=O)N[C@@H](Cc1ccccc1)C(=O)N[C@@H](Cc1c[nH]c2ccccc12)C(=O)O` (H-[Tpi]IFW-OH), the Activity in assay [1] came out at 16.13%; in [2], 15.25%; in assay [3] it was 38.01%; in assay [4], 33.01%; in assay [5] it was 41.23%; in assay [6] it was 27.32%. Further, in assay [8], the inhibition in vivo at 150 µmol/kg worked out at 56.4%.

Regarding `NC(=O)C[C@H](NC(=O)[C@@H]1Cc2c([nH]c3ccccc23)CN1)C(=O)N[C@@H](Cc1ccccc1)C(=O)N[C@@H](Cc1c[nH]c2ccccc12)C(=O)O` (H-[Tpi]NFW-OH), the Activity in assay [1] is listed as 19.45%; in assay [2], 22.12%; in [3], 45.23%; in [4], 21.24%; in assay [5], 34.56%; in [6], 39.25%. The inhibition in vivo at 150 µmol/kg in [8] stood at 55.8%.

On to `O=C(O)[C@H](Cc1c[nH]c2ccccc12)NC(=O)[C@H](Cc1ccccc1)NC(=O)[C@@H]1CCCN1C(=O)[C@@H]1Cc2c([nH]c3ccccc23)CN1` (H-[Tpi]PFW-OH), for which the Activity in assay [1] is given as 15.68%; in assay [2] it was 25.05%; in assay [3], 49.74%; in [4] it was 23.17%; in assay [5], 21.35%; in [6], 18.79%. Besides, the inhibition in vivo at 150 µmol/kg in assay [8] was determined as 47.3%.

Take `NC(=O)CC[C@H](NC(=O)[C@@H]1Cc2c([nH]c3ccccc23)CN1)C(=O)N[C@@H](Cc1ccccc1)C(=O)N[C@@H](Cc1c[nH]c2ccccc12)C(=O)O` (H-[Tpi]QFW-OH): the Activity in assay [1] amounted to 22.45%; in assay [2] it was 18.32%; in assay [3], 47.33%; in assay [4], 41.83%; in assay [5], 51.25%; in [6] it was 32.33%. Further, the inhibition in vivo at 150 µmol/kg in assay [8] was 42.4%.

For `O=C(O)[C@H](Cc1c[nH]c2ccccc12)NC(=O)[C@H](Cc1ccccc1)NC(=O)[C@H](CO)NC(=O)[C@@H]1Cc2c([nH]c3ccccc23)CN1` (H-[Tpi]SFW-OH), the Activity came out at 25.07% in assay [1]; 26.47% in [2]; 42.32% in [3]; 30.56% in assay [4]; 44.13% in [5]; 38.45% in [6]. Also, the inhibition in vivo at 150 µmol/kg in assay [8] worked out at 45.7%.

Regarding `C[C@@H](O)[C@H](NC(=O)[C@@H]1Cc2c([nH]c3ccccc23)CN1)C(=O)N[C@@H](Cc1ccccc1)C(=O)N[C@@H](Cc1c[nH]c2ccccc12)C(=O)O` (H-[Tpi]TFW-OH), the Activity was 19.25% in assay [1]; 23.19% in [2]; 38.2% in assay [3]; 30.75% in [4]; 40.36% in assay [5]; 42.43% in assay [6]. In addition, the inhibition in vivo at 150 µmol/kg in assay [8] is 50.6%.

`CC(C)[C@H](NC(=O)[C@@H]1Cc2c([nH]c3ccccc23)CN1)C(=O)N[C@@H](Cc1ccccc1)C(=O)N[C@@H](Cc1c[nH]c2ccccc12)C(=O)O` (H-[Tpi]VFW-OH): the Activity in [1] was 16.03%; in assay [2], 25.88%; in [3] it was 45.77%; in assay [4] it was 39.47%; in assay [5], 47.36%; in [6] it was 35.79%. In assay [8], the inhibition in vivo at 150 µmol/kg was determined as 43.6%.

With `O=C(O)[C@H](Cc1c[nH]c2ccccc12)NC(=O)[C@H](Cc1ccccc1)NC(=O)[C@H](Cc1c[nH]c2ccccc12)NC(=O)[C@@H]1Cc2c([nH]c3ccccc23)CN1` (H-[Tpi]WFW-OH), the Activity was 14.23% in assay [1]; 16.69% in assay [2]; 36.45% in assay [3]; 35.05% in assay [4]; 35.19% in assay [5]; 28.55% in [6]. For the same molecule, the inhibition in vivo at 150 µmol/kg in assay [8] came to 51.5%.

Regarding `CC(=O)Oc1ccccc1C(=O)O` [ASPIRIN], the Activity in assay [1] is recorded as 21.72%; in [2] it was 30.41%; in assay [3] it was 38.45%; in [4], 32.85%; in assay [5], 41.23%; in assay [6], 33.24%.
